This note sets out measurements from PubChem BioAssay.

What is called viability is a read-out of living cells in per cent, often relative to untreated cells. The inhibition is the relative decrease from the control value, in per cent.

Structures are written as SMILES. Activity calls are given as the source filed them.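 How the source made its calls, unless noted: active means viability at or below 30% in both replicate assays; inconclusive means viability at or below 30% in just one of the two assays; inactive means the rest.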

Experiment [1] can be described thus: reducers of endogenous Her2 protein level, primary screen, SKBR3 breast tumor cells, AlphaScreen, ATP viability (AID 461;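 active means Her2 level under about 52% in both replicate screens, with viability over 70% of control, limit read from the data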;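 on Her2 level: lower value means less Her2 protein in the cells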;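 on viability: percent of carrier control wells set as 100% viability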). The note with it: 18-24 h, measured here: SKBR3 viability, ATP luminescence, at 10 µM. A general note: Alpha assays give light when donor and acceptor beads are brought close together.
Experiment [2] concerns the target Receptor tyrosine-protein kinase erbB-2 (Homo sapiens) (UniProt P04626). The experiment is described as above. The following applies: 18-24 h, at 10 µM, stronger effect = lower value.
A short description of experiment [3]: SK-BR-3 cell growth inhibitors, pilot screen, 24 h, human (AID 572;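 active means viability at or below 10% of carrier control in both of two separate runs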;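 further: compound exposure lasted between 18 and 24 h rather than exactly 24 h; 100% = carrier-treated control wells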). The following applies: SK-BR-3 viability, CellTiter-Glo luminescence, at 10 µM, stronger effect = lower value. On the technique in general: In ATP-based viability assays light output follows the ATP content of the culture.
Experiment [4] in a line: HUVEC growth inhibition – cell-based, human, primary screen (AID 575).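 Further: 100% = median of untreated cell wells with 0.1% DMSO on each plate.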 The note with it: HUVEC proliferation, CellTiter-Glo luminescence, 72 h; at 10 µM; stronger effect = lower value. In short, it runs like this:
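System – primary HUVEC, no more than 12 passages · Medium – Low-serum (2% FBS) EBM, supplemented · Times – 72 h exposure, 37 °C, 5% CO2, 30 min RT equilibration · Measured by – luminescent ATP assay · Read-out – % viability relative to median vehicle-well signal on each plate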

Experiment [5] can be described thus: growth inhibitors of H69AR lung tumor, primary screen, human, duplicate replicates (AID 580;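 active means viability at or under a set limit in both replicates, limit being median viability minus 3 SD, cut at about 48% in these data, passing the limit was not always enough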;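 further: 100% = mean luminescence of untreated wells and 0% = no signal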). The following applies: H69AR lung tumor cells viability, ATP luminescence, 72 h; at 10 µM; stronger effect = lower value.
The nature of experiment [6]: reversal of MRP1-mediated doxorubicin resistance, pilot screen, H69AR cells, doxorubicin co-treatment (AID 601;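 active means viability loss from added drug above about 55%, and viability with drug at most 40%, in both replicates, limit read from the data, passing the limit was not always enough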). The note with it: CellTiter-Glo, 72 h, at 10 µM; for differential viability (reversal): stronger effect = higher value.
Experiment [7] can be described thus: 384-well plate pilot, post-Golgi transport modulator project, inhibition of yeast transport mutant growth (AID 636; in the data active means inhibition above about 31%). The following applies: absorbance 615 nm, about 18 h, stronger effect = higher value.
Experiment [8] in a line: growth suppression of yeast trafficking mutant, preliminary HTS, modulators of trafficking downstream of Golgi apparatus project, 1536-format plate, OD 615 nm (AID 637; in the data active means inhibition above about 30%). The note with it: yeast transport mutant growth, absorbance 615 nm, 18 h; stronger effect = higher value.
Setting [9] is: H69AR cells + 2 uM doxorubicin, measured here: viability with 2 uM doxorubicin, stronger effect = lower value.
The mark [10] stands for this setting: H69AR cells, compound alone cytotoxicity.

Receptor tyrosine-protein kinase erbB-2 (Homo sapiens), sequence (P04626 whole entry, looked up): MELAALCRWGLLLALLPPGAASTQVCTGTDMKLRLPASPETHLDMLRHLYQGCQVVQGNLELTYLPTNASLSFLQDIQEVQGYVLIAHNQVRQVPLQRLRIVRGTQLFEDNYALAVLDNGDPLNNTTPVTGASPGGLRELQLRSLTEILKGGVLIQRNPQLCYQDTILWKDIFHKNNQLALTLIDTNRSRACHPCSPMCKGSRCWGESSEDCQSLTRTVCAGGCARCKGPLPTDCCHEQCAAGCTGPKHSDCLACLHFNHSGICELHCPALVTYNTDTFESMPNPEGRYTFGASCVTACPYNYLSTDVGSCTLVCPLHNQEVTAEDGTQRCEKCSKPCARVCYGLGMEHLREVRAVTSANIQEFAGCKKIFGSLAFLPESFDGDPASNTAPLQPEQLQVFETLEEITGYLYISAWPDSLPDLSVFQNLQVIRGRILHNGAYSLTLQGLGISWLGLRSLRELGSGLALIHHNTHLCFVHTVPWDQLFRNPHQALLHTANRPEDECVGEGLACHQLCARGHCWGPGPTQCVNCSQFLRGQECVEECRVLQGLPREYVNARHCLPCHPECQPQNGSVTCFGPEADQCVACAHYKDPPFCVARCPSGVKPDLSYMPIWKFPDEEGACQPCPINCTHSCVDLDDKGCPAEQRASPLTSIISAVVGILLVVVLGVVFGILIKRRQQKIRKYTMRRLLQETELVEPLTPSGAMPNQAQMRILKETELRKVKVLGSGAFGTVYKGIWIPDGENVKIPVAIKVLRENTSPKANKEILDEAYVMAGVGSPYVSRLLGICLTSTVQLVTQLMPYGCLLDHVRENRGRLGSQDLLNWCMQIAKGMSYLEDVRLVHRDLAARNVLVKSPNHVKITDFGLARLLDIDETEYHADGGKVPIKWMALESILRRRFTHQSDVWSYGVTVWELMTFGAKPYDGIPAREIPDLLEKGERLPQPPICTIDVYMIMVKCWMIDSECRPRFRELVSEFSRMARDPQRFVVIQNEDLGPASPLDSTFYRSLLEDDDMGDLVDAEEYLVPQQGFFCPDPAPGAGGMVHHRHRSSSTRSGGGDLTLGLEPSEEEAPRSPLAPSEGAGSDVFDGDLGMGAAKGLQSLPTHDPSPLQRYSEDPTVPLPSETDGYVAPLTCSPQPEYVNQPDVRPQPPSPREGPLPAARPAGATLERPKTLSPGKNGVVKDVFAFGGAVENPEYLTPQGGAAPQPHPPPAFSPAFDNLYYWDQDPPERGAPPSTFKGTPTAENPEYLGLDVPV

Take `COc1ccc(NC(=O)CC2Oc3ccccc3NC2=O)cc1` (stereo not given): the viability in experiment [1] is 87.5%; in experiment [3], 87.5% (inactive); in experiment [4], 96.2% (inactive); in experiment [5], 97.6% (inactive); in experiment [6] (setting [9]) it was 97.1%; in experiment [6] (setting [10]), 97.6%. Besides, the Her2 level in experiment [2] was 90% (inactive). The differential viability (reversal) in experiment [6] (H69AR cells + 2 uM doxorubicin) was 0.535% (inactive). The inhibition in experiment [7] is 0.27% (inactive); in experiment [8], -4.75% (inactive).
`COc1ccc2[nH]c(=O)c(CN(CC3CCCO3)C(=O)Nc3ccc(F)cc3)cc2c1` (stereo not given): the viability in experiment [1] is 84.5%; in experiment [3] it was 84.5% (inactive); in experiment [4], 26.1% (active); in experiment [5], 39.4% (active); in experiment [6] (setting [9]), 47.8%; in experiment [6] (setting [10]), 39.4%. In addition, the Her2 level in experiment [2] was 113% (inactive). Also, the differential viability (reversal) in experiment [6] (H69AR cells + 2 uM doxorubicin) is -8.38% (inactive). For the same compound, the inhibition in experiment [7] was -0.68% (inactive); in experiment [8] it was 2.46% (inactive).
As for `O=C(Nc1ccc2c(c1)OCCO2)C1CCCN1S(=O)(=O)c1cccc2cccnc12` (stereo not given), the viability in experiment [1] was 92%; in experiment [3], 92% (inactive); in experiment [4] it was 100% (inactive); in experiment [5] it was 96.8% (inactive); in experiment [6] (setting [9]), 82.3%; in experiment [6] (setting [10]), 96.8%. Besides, the Her2 level in experiment [2] was 100% (inactive). In addition, the differential viability (reversal) in experiment [6] (H69AR cells + 2 uM doxorubicin) is 14.4% (inactive). Also, the inhibition in experiment [7] was -1.33% (inactive); in experiment [8], -0.98% (inactive).
With `O=C(O)CCCc1nc(-c2ccccc2)no1`, the viability was 91.5% in experiment [1]; 91.5% (inactive) in experiment [3]; 96% (inactive) in experiment [4]; 97% (inactive) in experiment [5]; 97.8% in experiment [6] (setting [9]); 97% in experiment [6] (setting [10]). For the same compound, in experiment [2], the Her2 level is 87.5% (inactive). Besides, the differential viability (reversal) in experiment [6] (H69AR cells + 2 uM doxorubicin) was -0.87% (inactive). Further, the inhibition was -4.53% (inactive) in experiment [7] and 0.95% (inactive) in experiment [8].
On to `c1c2c(cc3sc(N4CCCCC4)nc13)OCCO2`, for which the viability in experiment [1] is 98%; in experiment [3], 98% (inactive); in experiment [4] it was 87% (inactive); in experiment [5] it was 75.4% (inactive); in experiment [6] (setting [9]) it was 73.3%; in experiment [6] (setting [10]), 75.4%. In experiment [2], the Her2 level was 91.5% (inactive). Besides, the differential viability (reversal) in experiment [6] (H69AR cells + 2 uM doxorubicin) was 2.07% (inactive). Moreover, the figures for the inhibition in experiment [7] and in experiment [8] were -4.93% (inactive) and 7.26% (inactive), respectively.
Turning to `Cc1ccccc1CSCC(=O)c1c(N)n(C)c(=O)n(C)c1=O`, the viability was 86.5% in experiment [1]; 86.5% (inactive) in experiment [3]; 106% (inactive) in experiment [4]; 93.5% (inactive) in experiment [5]; 95.6% in experiment [6] (setting [9]); 93.5% in experiment [6] (setting [10]). The Her2 level in experiment [2] is 86.5% (inactive). The differential viability (reversal) in experiment [6] (H69AR cells + 2 uM doxorubicin) is -2.12% (inactive). Also, the values for the inhibition in experiment [7] and in experiment [8] were -2.37% (inactive) and -2.22% (inactive), respectively.
On to `Cn1c(=N)n(CC(=O)O)c2ccccc21`, for which the viability in experiment [1] is 108%; in experiment [3], 108% (inactive); in experiment [4], 91.5% (inactive); in experiment [5] it was 96.2% (inactive); in experiment [6] (setting [9]), 89.4%; in experiment [6] (setting [10]), 96.2%. Moreover, in experiment [2], the Her2 level is 100% (inactive). Moreover, the differential viability (reversal) in experiment [6] (H69AR cells + 2 uM doxorubicin) is 6.81% (inactive). Besides, the inhibition is -5.97% (inactive) in experiment [7] and -5.4% (inactive) in experiment [8].
Take `CC(=O)Nc1c(Cl)n(C(C)=O)c2ccccc12`: the viability in experiment [1] is 85%; in experiment [3], 85% (inactive); in experiment [4], 71.6% (inactive); in experiment [5] it was 84% (inactive); in experiment [6] (setting [9]), 90.4%; in experiment [6] (setting [10]) it was 84%. In addition, the Her2 level in experiment [2] is 65% (inactive). Moreover, the differential viability (reversal) in experiment [6] (H69AR cells + 2 uM doxorubicin) was -6.37% (inactive). Further, the inhibition in experiment [7] was -7.57% (inactive); in experiment [8], 5.5% (inactive).
In the case of `O=C(Nc1ccc(Br)cc1F)c1sccc1-n1cccc1`, the viability was 87.5% in experiment [1]; 87.5% (inactive) in experiment [3]; 93.5% (inactive) in experiment [4]; 83.1% (inactive) in experiment [5]; 81.7% in experiment [6] (setting [9]); 83.1% in experiment [6] (setting [10]). The Her2 level in experiment [2] was 72.5% (inactive). In experiment [6] (H69AR cells + 2 uM doxorubicin), the differential viability (reversal) is 1.42% (inactive). Besides, the inhibition in experiment [7] is -5.66% (inactive); in experiment [8] it was -8.67% (inactive).
As to `CC1CCN(CCn2c(=S)[nH]c3ncccc3c2=O)CC1`, the viability in experiment [1] is 98.5%; in experiment [3], 98.5% (inactive); in experiment [4] it was 78.6% (inactive); in experiment [5], 104% (inactive); in experiment [6] (setting [9]), 93.9%; in experiment [6] (setting [10]), 104%. Moreover, the Her2 level in experiment [2] was 95% (inactive). Besides, the differential viability (reversal) in experiment [6] (H69AR cells + 2 uM doxorubicin) was 9.6% (inactive). Further, the inhibition was -2.89% (inactive) in experiment [7] and 0.83% (inactive) in experiment [8].
In the case of `O=C(Nc1cccnc1)Nc1ccc2c(c1)OCO2`, the viability in experiment [1] is 102%; in experiment [3], 102% (inactive); in experiment [4], 78.1% (inactive); in experiment [5] it was 82.7% (inactive); in experiment [6] (setting [9]) it was 69.8%; in experiment [6] (setting [10]), 82.7%. Moreover, the Her2 level in experiment [2] was 74% (inactive). Also, the differential viability (reversal) in experiment [6] (H69AR cells + 2 uM doxorubicin) is 12.9% (inactive). The inhibition is -2.24% (inactive) in experiment [7] and 6.03% (inactive) in experiment [8].
As for `CCCNC(=O)Nc1ccccc1C(=O)Nc1ccc(OC)cc1`, the viability in experiment [1] was 85%; in experiment [3], 85% (inactive); in experiment [4], 85.7% (inactive); in experiment [5], 94.6% (inactive); in experiment [6] (setting [9]) it was 104%; in experiment [6] (setting [10]), 94.6%. In experiment [2], the Her2 level was 81% (inactive). Moreover, the differential viability (reversal) in experiment [6] (H69AR cells + 2 uM doxorubicin) was -9.12% (inactive). Moreover, the values for the inhibition in experiment [7] and in experiment [8] were -4.46% (inactive) and -2.3% (inactive), respectively.
As to `Cc1nn(-c2ccc(F)cc2)c2nc(N)c(C#N)c(-c3cccs3)c12`, the viability was 80.5% in experiment [1]; 80.5% (inactive) in experiment [3]; 85.4% (inactive) in experiment [4]; 86.2% (inactive) in experiment [5]; 81.3% in experiment [6] (setting [9]); 86.2% in experiment [6] (setting [10]). Further, the Her2 level in experiment [2] is 75.5% (inactive). In addition, the differential viability (reversal) in experiment [6] (H69AR cells + 2 uM doxorubicin) was 4.98% (inactive). Besides, the inhibition in experiment [7] was -0.79% (inactive); in experiment [8] it was 3.44% (inactive).
For the compound `N#Cc1c(NC(=O)CSc2nc(N)cc(=O)[nH]2)sc2c1CCCCCC2`, the viability was 104% in experiment [1]; 104% (inactive) in experiment [3]; 59.9% (inactive) in experiment [4]; 91.5% (inactive) in experiment [5]; 86.1% in experiment [6] (setting [9]); 91.5% in experiment [6] (setting [10]). In addition, in experiment [2], the Her2 level was 90% (inactive). In experiment [6] (H69AR cells + 2 uM doxorubicin), the differential viability (reversal) was 5.43% (inactive). The values for the inhibition in experiment [7] and in experiment [8] were -0.66% (inactive) and -10% (inactive), respectively.
With `Cn1nnnc1SCC(=O)NC1CCCCC1`, the viability in experiment [1] is 77.5%; in experiment [3] it was 77.5% (inactive); in experiment [4], 108% (inactive); in experiment [5], 96.1% (inactive); in experiment [6] (setting [9]), 97.2%; in experiment [6] (setting [10]) it was 96.1%. In addition, the Her2 level in experiment [2] is 77% (inactive). Also, in experiment [6] (H69AR cells + 2 uM doxorubicin), the differential viability (reversal) is -1.11% (inactive). Also, the inhibition in experiment [7] was -5.95% (inactive); in experiment [8], -2.62% (inactive).
Turning to `CCOC(=O)c1c(NC(=O)c2cccs2)sc(C)c1C`, the viability was 77% in experiment [1]; 77% (inactive) in experiment [3]; 67.8% (inactive) in experiment [4]; 86.2% (inactive) in experiment [5]; 83.6% in experiment [6] (setting [9]); 86.2% in experiment [6] (setting [10]). For the same compound, in experiment [2], the Her2 level is 83.5% (inactive). Also, the differential viability (reversal) in experiment [6] (H69AR cells + 2 uM doxorubicin) was 2.64% (inactive). For the same compound, the inhibition was -5.33% (inactive) in experiment [7] and -0.16% (inactive) in experiment [8].
